Only some compounds are listed: those with a hit (about 2.3% of all), similar ones and a draw of the others.
ADAM17 inh: inhibitors of human ADAM17 | AID 720648 | recombinant ADAM17, EDANS/DABCYL FRET peptide cleavage | inhibition, % at 6.95 µM | 370,000 compounds, 0.83% hits | P78536;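 active = inhibition above the mean of compounds lying between control limits plus 3 SD, set per campaign, cut at about 8.5% in these data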;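 note: 0% = DMSO-only wells as the low control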
TbMetRS inhib: blocks T. brucei methionyl-tRNA synthetase activity; inhibition, % at 11.9 µM; AID 624268; purified T. brucei MetRS, ATP depletion, Kinase-Glo luminescence; 360,000 compounds, 0.4% hits;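 active = inhibition above a per-plate cutoff of the control wells' mean inhibition plus 3 SD, cut at about 5.5% in these data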;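 note: 0% = DMSO wells median and 100% = median of wells with control inhibitor compound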
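Material – parasite MetRS enzyme · Medium – HEPES-MgCl2-KCl buffer plus DTT, spermine, BSA, pyrophosphatase · Reagent – ATP, methionine and E. coli bulk tRNA substrates · Times – 15 min enzyme-compound preincubation, 2 h reaction, 10 min detection, 25 °C · Measured by – luminescence of leftover ATP · Evaluation – percent inhibition relative to median high and low control wells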
PLC-gamma1 inh: blocks human PLC-gamma1 enzyme activity; AID 720700; inhibition, % at 12.2 µM; 370,000 compounds, 0.84% hits; purified PLC-gamma1, fluorogenic substrate, fluorescence; in the data active = inhibition above about 9.5%
ADAM10 inh: inhibitors of human ADAM10 | O14672 | recombinant ADAM10, EDANS/DABCYL FRET peptide cleavage, 3 h | AID 720582 | inhibition, % at 7 µM | 370,000 compounds, 0.62% hits;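 active = inhibition above a per-campaign cutoff equal to the mean of compounds falling between control-based bounds plus 3 SD, cut at about 20% in these data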;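 note: 0% = DMSO wells while the 100% control is not disclosed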
PLCb3 inh: inhibitors of human phospholipase C beta3 | Purified PLC-beta3, fluorogenic substrate, fluorescence | inhibition, % at 12.2 µM | 370,000 compounds, 0.18% hits | AID 720704; in the data active = inhibition above about 11%;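 note: 0% = median of compound wells on plate and 100% = full blocker control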
Target sequence (Q01970 whole entry, looked up): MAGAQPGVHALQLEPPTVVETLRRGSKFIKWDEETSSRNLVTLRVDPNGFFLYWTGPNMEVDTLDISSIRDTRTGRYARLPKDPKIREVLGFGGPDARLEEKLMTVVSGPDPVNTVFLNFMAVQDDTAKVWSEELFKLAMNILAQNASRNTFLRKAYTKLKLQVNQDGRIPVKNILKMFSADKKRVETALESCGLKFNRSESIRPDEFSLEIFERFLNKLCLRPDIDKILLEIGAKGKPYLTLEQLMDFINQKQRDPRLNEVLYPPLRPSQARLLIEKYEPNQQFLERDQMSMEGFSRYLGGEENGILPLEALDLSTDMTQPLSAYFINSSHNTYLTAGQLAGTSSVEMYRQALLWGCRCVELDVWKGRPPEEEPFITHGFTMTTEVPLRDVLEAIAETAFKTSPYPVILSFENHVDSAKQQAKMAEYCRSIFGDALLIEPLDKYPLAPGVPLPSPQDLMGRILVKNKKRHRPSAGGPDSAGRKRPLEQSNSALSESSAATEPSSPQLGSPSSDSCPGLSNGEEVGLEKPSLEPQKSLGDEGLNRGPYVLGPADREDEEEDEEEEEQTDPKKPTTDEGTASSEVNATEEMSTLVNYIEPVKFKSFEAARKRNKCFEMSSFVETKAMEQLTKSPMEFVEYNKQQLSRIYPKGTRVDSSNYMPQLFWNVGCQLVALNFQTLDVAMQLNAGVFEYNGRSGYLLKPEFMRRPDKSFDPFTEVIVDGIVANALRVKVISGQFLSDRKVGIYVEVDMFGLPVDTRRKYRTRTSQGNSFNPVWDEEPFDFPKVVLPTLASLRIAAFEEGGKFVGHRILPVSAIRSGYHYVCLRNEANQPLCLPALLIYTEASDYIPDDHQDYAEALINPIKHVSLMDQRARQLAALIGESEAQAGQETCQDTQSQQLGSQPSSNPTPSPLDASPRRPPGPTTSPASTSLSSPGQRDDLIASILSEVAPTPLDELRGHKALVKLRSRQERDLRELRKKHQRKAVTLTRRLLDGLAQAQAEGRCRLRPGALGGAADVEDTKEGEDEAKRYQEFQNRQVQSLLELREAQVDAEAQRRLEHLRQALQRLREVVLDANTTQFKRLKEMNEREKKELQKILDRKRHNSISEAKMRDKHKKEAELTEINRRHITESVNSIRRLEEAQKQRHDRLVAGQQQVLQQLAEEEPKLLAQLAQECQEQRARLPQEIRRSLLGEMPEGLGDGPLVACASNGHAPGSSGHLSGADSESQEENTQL
TbMetRS confirm: Trypanosoma brucei MetRS inhibition confirmed | shares compounds with TbMetRS inhib | T. brucei MetRS enzyme, luminescence (ATP depletion) | inhibition, % at 11.9 µM | 1,400 compounds, 93% hits | AID 624412; in the data active = inhibition above about 7%
Jurkat tox: counter-screen for T. brucei MetRS inhibitors: Jurkat cell cytotoxicity. shares compounds with TbMetRS inhib. Jurkat cells viability, ATP luminescence. inhibition, % at 8.3 µM. 1,400 compounds, 12% hits. AID 624413; in the data active = inhibition above about 15%;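 note: 0% = vehicle and 100% = reference inhibitor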
Tb MetRS inh FP: inhibits T. brucei methionyl tRNA synthetase in orthogonal FP test; inhibition, % at 11.9 µM; 1,400 compounds, 44% hits; shares compounds with TbMetRS inhib; purified T. brucei MetRS, fluorescence polarization; in the data active = inhibition above about 17%;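 note: 0% = vehicle wells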
The depositor's hits bear a star; i = inactive; x = no result given.

SMILES | ADAM17 inh | TbMetRS inhib | PLC-gamma1 inh | ADAM10 inh | PLCb3 inh | TbMetRS confirm | Jurkat tox | Tb MetRS inh FP
Cc1c2cnn(CC(=O)N3CCOCC3)c(=O)c2c(C)n1Cc1ccccc1F | -5 | 0 | -4 | -17 | -4 | x | x | x
COc1ccc(NC(=O)CN(C)C(=O)CCSc2ccc(F)cc2)cc1 | -5 | 8.7* | -13 | -4 | -5 | 33* | -1 | 6
COc1cc(C)ccc1S(=O)(=O)NC(=O)C1(C)CCN1C(=O)C1(c2ccc(Cl)cc2)CCC1 (configuration not stated) | -2 | 0 | 0 | -6 | -2 | x | x | x
CN(C(=O)Cn1cc([N+](=O)[O-])ccc1=O)C1CCCCC1 | 4 | 0 | 1 | -16 | -7 | x | x | x
O=C(CC1SC(=Nc2ccccc2)N(CCO)C1=O)Nc1ccccc1 (configuration not stated) | 0 | -1 | 2 | 2 | 4 | x | x | x
COCCCNC(=O)CSc1nnc(-c2ccncc2)n1-c1ccc(OC)cc1 | 0 | x | 0 | 0 | 4 | x | x | x
c1ccc(CNc2nc(NCCc3ccncc3)c3sccc3n2)cc1 | -4 | 12* | 1 | -7 | 0 | 33* | 9 | 19*
COc1cc(NC(C)=O)c2ncccc2c1[N+](=O)[O-] | -1 | 12* | 3 | 1 | 0 | 23* | -6 | 3
COc1ccc(OC)c(-n2c(SCC(=O)NCc3ccco3)nnc2-c2c[nH]c3ccccc23)c1 | 1 | 9.5* | 3 | 1 | 3 | 21* | 5 | 12
Cc1cccc(OCCCC(=O)Nc2nc3ccccc3[nH]2)c1 | -3 | 63* | 0 | 4 | -6 | 67* | 5 | 46*
COc1ccc(-c2csc(C(C)(O)c3cccc(F)c3)n2)cc1 (configuration not stated) | 3 | 0 | -1 | 7 | 0 | x | x | x
O=C(c1ccc2c(c1)OCO2)C1CCCN(Cc2ccc3nsnc3c2)C1 (configuration not stated) | 0 | 1 | -3 | -2 | -9 | x | x | x
Cc1ccc2nc(/C(C#N)=C/c3cn[nH]c3-c3ccc(F)cc3)[nH]c2c1 | -5 | 24* | -106 | -12 | -132 | 51* | 57* | 47*
O=C(NCC(O)c1nc2ccccc2[nH]1)c1cc2ccccc2[nH]1 (configuration not stated) | -3 | 51* | 3 | -10 | -1 | 68* | 0 | 40*
CN(CC(=O)Nc1ccc(Cl)cc1)C(=O)CCC1CCCC1 | -3 | 6.7* | 0 | 2 | -5 | 52* | 7 | 20*
CN(c1cccc(NC(=O)c2ccccc2N(C)S(C)(=O)=O)c1)S(C)(=O)=O | 2 | -1 | 5 | 1 | 2 | x | x | x
CCC[C@H](/C=C/C(=O)OC(C)(C)C)Sc1ccc(N)cc1 | 6 | x | -1 | 11 | -1 | x | x | x
O=C(Nc1ccc(S(=O)(=O)N2CCCC2)cc1)C1CC(=O)N(CCc2ccccc2)C1 (configuration not stated) | -3 | 0 | 2 | -6 | -8 | x | x | x
N#C/C(=N\Nc1cc(Cl)cc(Cl)c1)c1nnc2n1CCCCC2 | -10 | 24* | 0 | 4 | -5 | 40* | 6 | 26*
O=C(OCc1cn([C@H]2C[C@H](c3ccc(Cl)cc3)N(C(=O)C3CCCCC3)C[C@@H]2O)nn1)c1ccccc1 | 2 | 1 | 0 | 3 | -1 | x | x | x
Cc1cc(C)cc(C(O)c2ncc(-c3ccc4ccccc4c3)[nH]2)c1 (configuration not stated) | -9 | 7.5* | -22 | -47 | -28 | 30* | 7 | 17*
Cc1nn(-c2ccccc2)c(C)c1/C=N/Nc1nc2ccccc2[nH]1 | 2 | 8.0* | -50 | 7 | -75 | 14* | 9 | 13
COc1ccc(CC(=O)OCC(=O)NCc2ccc(Cl)cc2)cc1 | -3 | -1 | 0 | -7 | -3 | x | x | x
CCN(CC(=O)Nc1c(F)cccc1F)C(=O)c1cccn1C | 5 | 0 | 2 | 11 | 3 | x | x | x
Cn1cc(S(=O)(=O)N2CCOCC2)cc1C(=O)NCc1ccc(Cl)cc1 | -1 | 36* | 3 | 0 | -1 | 51* | -2 | 28*
SMILES | ADAM17 inh | TbMetRS inhib | PLC-gamma1 inh | ADAM10 inh | PLCb3 inh | TbMetRS confirm | Jurkat tox | Tb MetRS inh FP
Clc1ccc(CN=C2Nc3ccccc3CS2)cc1 | 3 | 12* | -2 | 10 | 0 | 25* | 2 | 14
CC(C)c1cc(Cn2c3ccccc3c(=O)n2C(C)Cn2cc(CCCC#N)nn2)on1 (configuration not stated) | -68 | 0 | -24 | -244 | -36 | x | x | x
O=C(CC(=O)Nc1ccc(F)cc1)Nc1ccc(F)cc1 | -5 | 7.0* | 4 | 2 | 5 | 18* | -8 | 6
Cc1ccccc1OCCCC(=O)Nc1ccc(Br)cc1 | 3 | 6.4* | 0 | 17 | -1 | 8.2* | 20* | 10
COc1ccc(NC(=O)CN(C)CC(=O)NC(=O)NC2CCCCC2)cc1 | 1 | 0 | 0 | -26 | -11 | x | x | x
CN(CC(=O)Nc1ccc(Cl)cc1)C(=O)c1ccc(-n2cncn2)c([N+](=O)[O-])c1 | 2 | 70* | -2 | 1 | -6 | 100* | -3 | 85*
CC(CC(C)C(=O)Nc1ccccc1C(C)(C)C)C(=O)O (configuration not stated) | -8 | -1 | 5 | 2 | 1 | x | x | x
CSCCC(c1nnnn1C1CCCC1)N1CCN(C/C=C/c2ccccc2)CC1 (configuration not stated) | -1 | 1 | 2 | 4 | -2 | x | x | x
C=CCNC(=S)NNC(=O)c1ccc(=O)n(Cc2ccccc2)c1 | -2 | 13* | 0 | 6 | -3 | 24* | 1 | 9
CC(C)CCN1CCN(CC(c2ccccc2)c2ccccc2)CC1CCO (configuration not stated) | 3 | 1 | 6 | 10 | -26 | x | x | x
Cc1cc(Cl)ccc1OCc1cn2cccnc2n1 | -16 | 11* | -47 | -27 | -81 | 21* | 5 | 2
O=C(Nc1cccc(-c2nc3ccccc3[nH]2)c1)c1ccccn1 | -1 | 0 | -6 | 1 | -9 | x | x | x
